Laboratory results: ChEMBL document CHEMBL2176927 (J Med Chem, 2012)
Activity calls are given as the source filed them. The calls are words filed in the database; no cut-off is given here.

Legend:
[1] = Inhibition of mTORC2 in human pTEN deficient NCI-PC3 cells assessed as reduction of Akt phosphorylation at Ser473; assay type: cell-based
PC-3 [2] = experiment: Cytotoxicity against human pTEN deficient PC3 after 3 days; assay type: functional, cell-based; conditions: PC-3, 72 h
[3] = Selectivity ratio of Ki for PI3Kalpha to Ki for mTOR
Cytochrome P450 2D6 = Cytochrome P450 2D6 (Homo sapiens, UniProt P10635); experiment: Inhibition of CYP2D6-mediated dextromethorphan metabolism; assay type: ADME; conditions: recombinant enzyme
Sequence of Cytochrome P450 2D6 (P10635 whole entry): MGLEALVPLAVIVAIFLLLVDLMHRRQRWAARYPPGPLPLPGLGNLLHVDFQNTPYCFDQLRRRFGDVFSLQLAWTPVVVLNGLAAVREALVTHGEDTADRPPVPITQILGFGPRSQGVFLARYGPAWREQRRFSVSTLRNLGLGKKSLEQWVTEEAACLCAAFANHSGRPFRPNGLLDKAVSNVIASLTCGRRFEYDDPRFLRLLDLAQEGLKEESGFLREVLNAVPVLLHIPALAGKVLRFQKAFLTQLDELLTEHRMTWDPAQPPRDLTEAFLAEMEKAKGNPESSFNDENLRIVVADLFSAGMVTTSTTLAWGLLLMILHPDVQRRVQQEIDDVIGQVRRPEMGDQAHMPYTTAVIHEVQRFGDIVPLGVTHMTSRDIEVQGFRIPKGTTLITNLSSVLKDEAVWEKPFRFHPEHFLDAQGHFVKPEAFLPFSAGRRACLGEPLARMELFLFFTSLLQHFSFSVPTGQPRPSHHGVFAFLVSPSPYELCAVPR

[4] = Clearance in mouse at 1 mg/kg, iv; assay type: ADME, organism-based; parameters: dose 1 mg/kg, route intravenous; conditions: in vivo
[5] = Clearance in mouse liver microsomes; assay type: ADME, Microsome
Method in brief: (§1)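 Hepatic clearance (Clhep) predicted from incubation with human, rat or mouse liver microsomes.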

[6] = Clearance in human liver microsomes; assay type: ADME, Microsome; method in brief: as §1
[7] = Volume of distribution at steady state in mouse at 1 mg/kg, iv; assay type: ADME, organism-based; parameters: dose 1 mg/kg, route intravenous; conditions: in vivo, read-out: Vdss
Cytochrome P450 1A2 = target: T1, Cytochrome P450 1A2 (Homo sapiens, UniProt P05177); experiment: Inhibition of CYP1A2-mediated phenacetin metabolism; assay type: ADME; conditions: recombinant enzyme
T1 sequence (P05177 whole entry): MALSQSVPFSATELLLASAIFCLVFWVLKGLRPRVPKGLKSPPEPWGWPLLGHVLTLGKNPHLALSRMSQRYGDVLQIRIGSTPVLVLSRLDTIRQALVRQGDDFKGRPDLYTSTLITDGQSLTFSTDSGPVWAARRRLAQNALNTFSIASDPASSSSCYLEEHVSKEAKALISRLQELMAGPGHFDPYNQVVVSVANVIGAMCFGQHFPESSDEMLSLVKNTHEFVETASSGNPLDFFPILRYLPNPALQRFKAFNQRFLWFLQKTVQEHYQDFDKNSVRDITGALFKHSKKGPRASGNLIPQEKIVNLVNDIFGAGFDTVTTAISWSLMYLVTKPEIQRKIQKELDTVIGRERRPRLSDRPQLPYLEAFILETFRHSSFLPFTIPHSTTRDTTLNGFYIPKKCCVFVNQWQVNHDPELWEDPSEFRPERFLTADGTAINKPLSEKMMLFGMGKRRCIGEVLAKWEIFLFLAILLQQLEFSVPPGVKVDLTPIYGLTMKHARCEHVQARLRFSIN

[8] = Half life in mouse at 1 mg/kg, iv; assay type: ADME, organism-based; parameters: dose 1 mg/kg, route intravenous; conditions: in vivo
[9] = AUC in mouse at 5 mg/kg, po; assay type: ADME, organism-based; parameters: dose 5 mg/kg, route oral; conditions: plasma
[10] = Oral bioavailability in mouse at 5 mg/kg; assay type: ADME, organism-based; conditions: in vivo
Cytochrome P450 2C9 = Cytochrome P450 2C9 (Homo sapiens, UniProt P11712); experiment: Inhibition of CYP2C9-mediated warfarin metabolism; assay type: ADME; conditions: recombinant enzyme
Sequence of Cytochrome P450 2C9 (P11712 whole entry): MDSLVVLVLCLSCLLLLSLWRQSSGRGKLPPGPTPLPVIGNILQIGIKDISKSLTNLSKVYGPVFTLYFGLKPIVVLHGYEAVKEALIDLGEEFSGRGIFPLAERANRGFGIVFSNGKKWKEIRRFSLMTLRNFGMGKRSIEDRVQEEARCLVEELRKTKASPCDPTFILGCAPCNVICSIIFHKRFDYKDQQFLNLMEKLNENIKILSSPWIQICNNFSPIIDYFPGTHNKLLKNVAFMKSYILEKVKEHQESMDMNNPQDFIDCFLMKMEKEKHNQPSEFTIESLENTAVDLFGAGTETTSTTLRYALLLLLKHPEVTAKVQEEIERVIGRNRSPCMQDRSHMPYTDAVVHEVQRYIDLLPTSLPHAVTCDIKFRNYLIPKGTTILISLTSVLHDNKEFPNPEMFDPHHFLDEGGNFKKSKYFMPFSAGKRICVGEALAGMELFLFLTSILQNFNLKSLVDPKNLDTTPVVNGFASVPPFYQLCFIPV

Cytochrome P450 2C19 = Cytochrome P450 2C19 (Homo sapiens, UniProt P33261); experiment: Inhibition of CYP2C19-mediated mephenytoin metabolism; assay type: ADME; conditions: recombinant enzyme
Sequence of Cytochrome P450 2C19 (P33261 whole entry): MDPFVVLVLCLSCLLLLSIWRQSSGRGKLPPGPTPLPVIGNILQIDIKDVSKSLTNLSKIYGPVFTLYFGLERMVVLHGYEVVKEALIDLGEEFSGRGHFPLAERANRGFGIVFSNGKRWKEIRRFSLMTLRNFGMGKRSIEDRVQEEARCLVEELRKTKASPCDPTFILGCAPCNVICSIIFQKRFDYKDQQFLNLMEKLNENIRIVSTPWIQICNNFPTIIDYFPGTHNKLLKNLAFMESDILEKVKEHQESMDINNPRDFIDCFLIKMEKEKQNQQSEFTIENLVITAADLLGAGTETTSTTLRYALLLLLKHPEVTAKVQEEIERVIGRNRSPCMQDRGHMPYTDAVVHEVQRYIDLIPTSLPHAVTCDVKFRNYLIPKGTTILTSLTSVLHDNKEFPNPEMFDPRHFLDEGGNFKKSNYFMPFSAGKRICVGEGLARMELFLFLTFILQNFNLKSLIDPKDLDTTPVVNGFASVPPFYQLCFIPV

[11] = Clearance in rat liver microsomes; assay type: ADME, Microsome; method in brief: as §1
Cytochrome P450 3A4 = Cytochrome P450 3A4 (Homo sapiens, UniProt P08684); experiment: Inhibition of CYP3A4-mediated midazolam and testosterone metabolism; assay type: ADME; conditions: recombinant enzyme
Sequence of Cytochrome P450 3A4 (P08684 whole entry): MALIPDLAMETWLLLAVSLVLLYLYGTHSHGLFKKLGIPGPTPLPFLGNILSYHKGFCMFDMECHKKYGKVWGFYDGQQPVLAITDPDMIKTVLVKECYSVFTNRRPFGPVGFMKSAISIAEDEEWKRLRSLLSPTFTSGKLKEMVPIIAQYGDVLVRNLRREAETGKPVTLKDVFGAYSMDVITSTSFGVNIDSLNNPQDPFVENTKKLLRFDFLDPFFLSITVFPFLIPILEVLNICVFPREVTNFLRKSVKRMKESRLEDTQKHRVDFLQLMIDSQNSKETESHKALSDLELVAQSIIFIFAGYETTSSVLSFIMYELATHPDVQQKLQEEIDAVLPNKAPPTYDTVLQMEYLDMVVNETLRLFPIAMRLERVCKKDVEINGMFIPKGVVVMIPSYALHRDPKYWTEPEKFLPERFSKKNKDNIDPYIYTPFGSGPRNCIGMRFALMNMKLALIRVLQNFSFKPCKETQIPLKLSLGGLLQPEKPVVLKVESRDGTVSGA

[12] = Cytotoxicity against human MCF7/neo expressing HER2 after 3 days; assay type: functional
[13] = Plasma protein binding in mouse; assay type: ADME, cell-free; conditions: read-out: PPB (converted)
[14] = Plasma protein binding in human; assay type: ADME, cell-free; conditions: read-out: PPB (converted)
[15] = Plasma protein binding in rat; assay type: ADME, cell-free; conditions: read-out: PPB (converted)
Mus musculus [16] = experiment: Inhibition of mTORC1 in human PC3 cells xenografted mouse assessed as reduction of phosphorylated p70S6K level at 10 mg/kg, po after 6 hrs; assay type: functional, organism-based; parameters: dose 10 mg/kg; conditions: PC-3
Mus musculus [17] = experiment: Inhibition of mTORC2 in human PC3 cells xenografted mouse assessed as reduction of phosphorylated Akt level at 10 mg/kg, po after 6 hrs; assay type: functional, organism-based; parameters: dose 10 mg/kg; conditions: PC-3
Method in brief: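 NCI-PC3 s.c. xenografts in female NCR.nude mice grown to about 500 mm3, then randomized (n = 4). Oral suspension in 0.5% methylcellulose/0.2% Tween 80. Tumors were lysed, normalized by BCA assay, and loaded at 20 µg/well. pAkt Ser473 and total Akt were measured in duplex on Meso Scale electrochemiluminescence in duplicate per mouse, relative to time-matched vehicle mean.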

Mus musculus [18] = experiment: Inhibition of mTORC2 in human U87 cells xenografted mouse assessed as reduction of phosphorylated Akt level at 10 mg/kg, po after 24 hrs; assay type: functional, organism-based; parameters: dose 10 mg/kg; conditions: U-87MG ATCC
Method in brief: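 U87 glioma (PTEN-deficient) tumor-bearing mice, four per compound and time point. Tumor and blood were sampled over 24 h. Phospho-Akt was measured in duplicate samples per mouse and expressed relative to time-matched vehicle controls; mean ± one SD.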

Mus musculus [19] = experiment: Inhibition of mTORC1 in human U87 cells xenografted mouse assessed as reduction of phosphorylated p70S6K level at 10 mg/kg, po after 24 hrs; assay type: functional, organism-based; parameters: dose 10 mg/kg; conditions: U-87MG ATCC
PC-3 [20] = experiment: Antitumor activity against human PC3 cells xenografted mouse assessed as tumor growth inhibition at 10 mg/kg, po qd for 14 days; assay type: functional, organism-based; parameters: dose 10 mg/kg
Method in brief: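 Female NCR.nude mice implanted s.c. in right hind flank with NCI-PC3 cells (5 × 10^6 in Hank's balanced salt solution). Dosing started QD at average tumor volume 200 mm3, 5 mice per group. Body weight recorded twice weekly; 10% body weight loss was the limit for tolerated doses, and mice were euthanized at 20% loss or tumor volume 2000 mm3.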

CCNC(=O)Nc1ccc(-c2nc3c(c(N4CCOCC4)n2)CCN(S(C)(=O)=O)C3)cc1
IC50 [1]: 43 nM
IC50 (PC-3 [2]): 430 nM

CCNC(=O)Nc1ccc(-c2nc(N3CCOCC3)c3sc(C(C)(C)O)cc3n2)cc1
Ratio Ki [3]: 20

CCNC(=O)Nc1ccc(-c2nc3c(c(N4CCOC[C@@H]4C)n2)CCN(c2cccnn2)C3)cc1
inhibition (INH) (Cytochrome P450 2D6): Not Active
clearance [4]: 44 mL/min/kg
CLhep predicted [5]: 34 mL/min/kg
CLhep predicted [6]: 7.3 mL/min/kg
Vd [7]: 1.7 L/kg
inhibition (INH) (Cytochrome P450 1A2): Not Active
half-life [8]: 45 min
AUC [9]: 0.87 µM·h
bioavailability [10]: 21.8%
inhibition (INH) (Cytochrome P450 2C9): Not Active
inhibition (INH) (Cytochrome P450 2C19): Not Active
IC50 [1]: 13 nM
CLhep predicted [11]: 19 mL/min/kg
IC50 (PC-3 [2]): 140 nM
inhibition (INH) (Cytochrome P450 3A4): Not Active
IC50 [12]: 290 nM

CCNC(=O)Nc1ccc(-c2nc3c(c(N4CCOC[C@@H]4C)n2)CN(c2cnccn2)CC3)cc1
clearance [4]: 120 mL/min/kg
CLhep predicted [5]: 80 mL/min/kg
CLhep predicted [6]: 15 mL/min/kg
Vd [7]: 1.4 L/kg
half-life [8]: 10.8 min
fraction unbound [13]: 0.03
AUC [9]: 0.41 µM·h
bioavailability [10]: 29%
CLhep predicted [11]: 44 mL/min/kg
fraction unbound [14]: 0.03
fraction unbound [15]: 0.04

CCOC(=O)Nc1ccc(-c2nc3c(c(N4CCOCC4)n2)CCN(C(=O)c2ccccc2)C3)cc1
IC50 [1]: 115 nM
IC50 (PC-3 [2]): 4800 nM

Cc1c(CN2CCN(C(=O)[C@H](C)O)CC2)sc2c(N3CCOCC3)nc(-c3cnc(N)nc3)nc12
inhibition (Mus musculus [16]): Active
inhibition (Mus musculus [17]): Active

CCNC(=O)Nc1ccc(-c2nc3c(c(N4CCOC[C@@H]4C)n2)CCN(c2cnccn2)C3)cc1
inhibition (INH) (Cytochrome P450 2D6): Not Active
inhibition (INH) (Cytochrome P450 1A2): Not Active
inhibition (INH) (Cytochrome P450 2C9): Not Active
inhibition (INH) (Cytochrome P450 2C19): Not Active
IC50 [1]: 4.3 nM
IC50 (PC-3 [2]): 55 nM
inhibition (INH) (Cytochrome P450 3A4): Not Active
IC50 [12]: 110 nM

CCNC(=O)Nc1ccc(-c2nc3c(c(N4CCOCC4)n2)CCN(C(=O)c2ccccc2)C3)cc1
IC50 [1]: 22 nM
IC50 (PC-3 [2]): 340 nM

CCNC(=O)Nc1ccc(-c2nc3c(c(N4CCOC[C@@H]4CC)n2)CCN(c2ncccn2)C3)cc1
inhibition (INH) (Cytochrome P450 2D6): Not Active
inhibition (INH) (Cytochrome P450 1A2): Not Active
inhibition (INH) (Cytochrome P450 2C9): Not Active
inhibition (INH) (Cytochrome P450 2C19): Not Active
IC50 [1]: 1.5 nM
IC50 (PC-3 [2]): 40 nM
inhibition (INH) (Cytochrome P450 3A4): Not Active
IC50 [12]: 38 nM

CCNC(=O)Nc1ccc(-c2nc3c(c(N4CCOC[C@@H]4C)n2)CCN(c2nnc(C)o2)C3)cc1
inhibition (INH) (Cytochrome P450 2D6): Not Active
inhibition (INH) (Cytochrome P450 1A2): Not Active
inhibition (INH) (Cytochrome P450 2C9): Not Active
inhibition (INH) (Cytochrome P450 2C19): Not Active
IC50 [1]: 22 nM
IC50 (PC-3 [2]): 310 nM
inhibition (INH) (Cytochrome P450 3A4): Not Active
IC50 [12]: 130 nM

CCNC(=O)Nc1ccc(-c2nc3c(c(N4CCOCC4)n2)CCN(C(=O)OC)C3)cc1
IC50 [1]: 37 nM
IC50 (PC-3 [2]): 220 nM

CCNC(=O)Nc1ccc(-c2nc3c(c(N4CCOC[C@@H]4C)n2)CN(c2ncccn2)CC3)cc1
clearance [4]: 38 mL/min/kg
CLhep predicted [5]: 71 mL/min/kg
CLhep predicted [6]: 16 mL/min/kg
Vd [7]: 2.4 L/kg
half-life [8]: 102 min
fraction unbound [13]: 0.03
AUC [9]: 2.9 µM·h
bioavailability [10]: 62%
CLhep predicted [11]: 44 mL/min/kg
fraction unbound [14]: 0.02
fraction unbound [15]: 0.03

CCNC(=O)Nc1ccc(-c2nc3c(c(N4CCOCC4)n2)CCN(C(=O)OC(C)(C)C)C3)cc1
IC50 [1]: 22 nM

CO[C@H]1C[C@@H]2CC[C@@H](C)[C@@](O)(O2)C(=O)C(=O)N2CCCC[C@H]2C(=O)O[C@H]([C@H](C)C[C@@H]2CC[C@@H](O)[C@H](OC)C2)CC(=O)[C@H](C)/C=C(\C)[C@@H](O)[C@@H](OC)C(=O)[C@H](C)C[C@H](C)/C=C/C=C/C=C/1C
inhibition (Mus musculus [18]): inactive
inhibition (Mus musculus [19]): Active
TGI (PC-3 [20]): Active

CCNC(=O)Nc1ccc(-c2nc3c(c(N4CCOC[C@@H]4C)n2)CCN(c2nc(C)ns2)C3)cc1
inhibition (INH) (Cytochrome P450 2D6): Not Active
clearance [4]: 22 mL/min/kg
CLhep predicted [5]: 58 mL/min/kg
CLhep predicted [6]: 19 mL/min/kg
Vd [7]: 0.72 L/kg
inhibition (INH) (Cytochrome P450 1A2): Not Active
half-life [8]: 31.8 min
fraction unbound [13]: 0.02
AUC [9]: 2.5 µM·h
bioavailability [10]: 32%
inhibition (INH) (Cytochrome P450 2C9): Not Active
inhibition (INH) (Cytochrome P450 2C19): Not Active
IC50 [1]: 8.7 nM
CLhep predicted [11]: 29 mL/min/kg
fraction unbound [14]: 0.03
IC50 (PC-3 [2]): 230 nM
inhibition (INH) (Cytochrome P450 3A4): Not Active
fraction unbound [15]: 0.04
IC50 [12]: 69 nM
